Data reported in ChEMBL document CHEMBL1140069, “In vitro antifungal activity of polyfunctionalized 2-(hetero)arylquinolines prepared through imino Diels-Alder reactions” (2008).
In brackets after ≈: the same amount, converted by molar mass. Each block holds one molecule with its values, some of them ahead of it.

Tests used:
Type in all cases: functional
Candida albicans [1] = test: Antimicrobial activity against Candida albicans ATCC 10231 at 6.25 ug/ml after 24 hrs; details: ATCC 10231, 24 h
Procedure, shortened: (§1)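 Growth-inhibition microplate test. Strains are grown on Sabouraud-chloramphenicol agar for 48 h at 30 °C, and inoculum is added to RPMI-1640 containing compound at a final 100–6.25, with DMSO ≤2%. Each strain has a growth control (same DMSO, no compound) and a sterility control.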

Cryptococcus neoformans [2] = test: Antimicrobial activity against Cryptococcus neoformans IM 961951 isolate at 25 ug/ml after 48 hrs
Procedure, shortened: (§2)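 Clinical Cryptococcus isolates kept on Sabouraud-dextrose agar slopes; inoculum 1–5 × 10³ CFU/mL. Quinoline DMSO stocks were diluted in RPMI-1640 to final 100–6.25 µg/mL, with DMSO ≤2%. An equal volume of inoculum was added (200 µL per well). Run in triplicate.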

Cryptococcus neoformans [3] = test: Antimicrobial activity against Cryptococcus neoformans IM 972724 isolate at 12.5 ug/ml after 48 hrs; procedure, shortened: as §2
Candida albicans [4] = test: Antimicrobial activity against Candida albicans ATCC 10231 at 50 ug/ml after 24 hrs; details: ATCC 10231, 24 h; procedure, shortened: as §1
Cryptococcus neoformans [5] = test: Antimicrobial activity against Cryptococcus neoformans IM 972724 isolate at 100 ug/ml after 48 hrs; procedure, shortened: as §2
Cryptococcus neoformans [6] = test: Antimicrobial activity against Cryptococcus neoformans IM 983040 isolate at 25 ug/ml after 48 hrs; procedure, shortened: as §2
Cryptococcus neoformans [7] = test: Antimicrobial activity against Cryptococcus neoformans IM 031706 isolate at 12.5 ug/ml after 48 hrs
Procedure, shortened: (§3)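 Percent growth inhibition in 96-well microplates. Compound stocks in DMSO (≤2%) were diluted in RPMI-1640 to final 100–6.25 µg/mL, and 100 µL inoculum was added (final 200 µL). Controls were a growth well (inoculum with matching DMSO, no compound) and a sterility well (no inoculum). Inhibition was calculated against growth and sterility wells.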

Cryptococcus neoformans [8] = test: Antimicrobial activity against Cryptococcus neoformans IM 972751 isolate at 12.5 ug/ml after 48 hrs; procedure, shortened: as §2
Cryptococcus neoformans [9] = test: Antimicrobial activity against Cryptococcus neoformans IM 00319 isolate at 25 ug/ml after 48 hrs; procedure, shortened: as §3
Cryptococcus neoformans [10] = test: Antimicrobial activity against Cryptococcus neoformans IM 031706 isolate at 50 ug/ml after 48 hrs; procedure, shortened: as §3
Cryptococcus neoformans [11] = test: Antimicrobial activity against Cryptococcus neoformans IM 983040 isolate at 12.5 ug/ml after 48 hrs; procedure, shortened: as §2
[12] = tested on: Trichophyton mentagrophytes; test: Antifungal activity against Trichophyton mentagrophytes ATCC 9972 after 48 hrs by broth microdilution technique; details: ATCC 9972, 48 h
Procedure, shortened: (§4)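 CLSI broth microdilution: M-27 A2 for yeasts and M-38 A for filamentous fungi. Medium is RPMI-1640 buffered to pH 7.0 with MOPS. Compound is diluted twofold from 250 to 0.98, final DMSO ≤2%. Inoculum is 1–5 × 10³ CFU/mL. Plates are incubated at 35 °C in a moist, dark chamber and read visually at 48 h. MIC100 is the lowest concentration giving total growth inhibition versus drug-free control.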

Cryptococcus neoformans [13] = test: Antimicrobial activity against Cryptococcus neoformans IM 031706 isolate at 100 ug/ml after 48 hrs; procedure, shortened: as §3
Cryptococcus neoformans [14] = test: Antimicrobial activity against Cryptococcus neoformans IM 983036 isolate at 12.5 ug/ml after 48 hrs; procedure, shortened: as §2
Cryptococcus neoformans [15] = test: Antimicrobial activity against Cryptococcus neoformans IM 961951 isolate at 100 ug/ml after 48 hrs; procedure, shortened: as §3
Cryptococcus neoformans [16] = test: Antimicrobial activity against Cryptococcus neoformans IM 983036 isolate at 25 ug/ml after 48 hrs; procedure, shortened: as §2
Trichophyton rubrum = test: Antifungal activity against Trichophyton rubrum C110 after 48 hrs by broth microdilution technique; details: read-out: MIC; procedure, shortened: as §4
Cryptococcus neoformans [17] = test: Antimicrobial activity against Cryptococcus neoformans IM 042074 isolate at 50 ug/ml after 48 hrs; procedure, shortened: as §3
Aspergillus flavus = test: Antifungal activity against Aspergillus flavus ATCC 9170 after 48 hrs by broth microdilution technique; details: ATCC 9170, 48 h; procedure, shortened: as §4
Cryptococcus neoformans [18] = test: Antimicrobial activity against Cryptococcus neoformans ATCC 32264 at 100 ug/ml after 48 hrs; details: ATCC 32264, 48 h; procedure, shortened: as §3
Cryptococcus neoformans [19] = test: Antimicrobial activity against Cryptococcus neoformans IM 042074 isolate at 100 ug/ml after 48 hrs; procedure, shortened: as §3
Cryptococcus neoformans [20] = test: Antimicrobial activity against Cryptococcus neoformans IM 031706 isolate at 25 ug/ml after 48 hrs; procedure, shortened: as §3
Cryptococcus neoformans [21] = test: Antimicrobial activity against Cryptococcus neoformans IM 972724 isolate at 6.25 ug/ml after 48 hrs; procedure, shortened: as §2
Cryptococcus neoformans [22] = test: Antifungal activity against Cryptococcus neoformans ATCC 32264 after 48 hrs by broth microdilution technique; details: ATCC 32264, 48 h; procedure, shortened: as §4
Cryptococcus neoformans [23] = test: Antimicrobial activity against Cryptococcus neoformans IM 031631 isolate at 100 ug/ml after 48 hrs; procedure, shortened: as §3
Cryptococcus neoformans [24] = test: Antimicrobial activity against Cryptococcus neoformans ATCC 32264 at 50 ug/ml after 48 hrs; details: ATCC 32264, 48 h; procedure, shortened: as §3
Cryptococcus neoformans [25] = test: Antimicrobial activity against Cryptococcus neoformans IM 983040 isolate at 100 ug/ml after 48 hrs; procedure, shortened: as §2
Cryptococcus neoformans [26] = test: Antimicrobial activity against Cryptococcus neoformans IM 00319 isolate at 50 ug/ml after 48 hrs; procedure, shortened: as §3
Cryptococcus neoformans [27] = test: Antimicrobial activity against Cryptococcus neoformans IM 052470 isolate at 12.5 ug/ml after 48 hrs; procedure, shortened: as §3
Candida albicans [28] = test: Antifungal activity against Candida albicans ATCC 10231 after 48 hrs by broth microdilution technique; details: ATCC 10231, 48 h; procedure, shortened: as §4
Cryptococcus neoformans [29] = test: Antimicrobial activity against Cryptococcus neoformans ATCC 32264 at 6.25 ug/ml after 48 hrs; details: ATCC 32264, 48 h; procedure, shortened: as §3
Cryptococcus neoformans [30] = test: Antimicrobial activity against Cryptococcus neoformans IM 052470 isolate at 6.25 ug/ml after 48 hrs; procedure, shortened: as §3
Cryptococcus neoformans [31] = test: Antimicrobial activity against Cryptococcus neoformans IM 00319 isolate at 100 ug/ml after 48 hrs; procedure, shortened: as §3
Cryptococcus neoformans [32] = test: Antimicrobial activity against Cryptococcus neoformans IM 031631 isolate at 6.25 ug/ml after 48 hrs; procedure, shortened: as §3
Candida albicans [33] = test: Antimicrobial activity against Candida albicans ATCC 10231 at 12.5 ug/ml after 24 hrs; details: ATCC 10231, 24 h; procedure, shortened: as §1
Nannizzia gypsea = test: Antifungal activity against Microsporum gypseum C115 after 48 hrs by broth microdilution technique; procedure, shortened: as §4
Cryptococcus neoformans [34] = test: Antimicrobial activity against Cryptococcus neoformans IM 983040 isolate at 50 ug/ml after 48 hrs; procedure, shortened: as §2
Aspergillus fumigatus = test: Antifungal activity against Aspergillus fumigatus ATTC 26934 after 48 hrs by broth microdilution technique; procedure, shortened: as §4
Cryptococcus neoformans [35] = test: Antimicrobial activity against Cryptococcus neoformans IM 972724 isolate at 50 ug/ml after 48 hrs; procedure, shortened: as §2
Cryptococcus neoformans [36] = test: Antimicrobial activity against Cryptococcus neoformans IM 00319 isolate at 6.25 ug/ml after 48 hrs; procedure, shortened: as §3
Saccharomyces cerevisiae = test: Antifungal activity against Saccharomyces cerevisiae ATCC 9763 after 48 hrs by broth microdilution technique; details: ATCC 9763, 48 h; procedure, shortened: as §4
Cryptococcus neoformans [37] = test: Antimicrobial activity against Cryptococcus neoformans IM 972724 isolate at 25 ug/ml after 48 hrs; procedure, shortened: as §2
Candida albicans [38] = test: Antimicrobial activity against Candida albicans ATCC 10231 at 100 ug/ml after 24 hrs; details: ATCC 10231, 24 h; procedure, shortened: as §1

MIC [12]: 25 µg/mL (≈ 122 µM)
MIC (Trichophyton rubrum): 25 µg/mL (≈ 122 µM)
MIC (Aspergillus flavus): > 250 µg/mL
MIC (Cryptococcus neoformans [22]): 31.2 µg/mL (≈ 152 µM)
MIC (Candida albicans [28]): 250 µg/mL (≈ 1220 µM)
MIC (Nannizzia gypsea): 16 µg/mL (≈ 77.9 µM)
MIC (Aspergillus fumigatus): > 250 µg/mL
MIC (Saccharomyces cerevisiae): 125 µg/mL (≈ 609 µM)
SMILES: c1ccc(-c2ccc3ccccc3n2)cc1 [2-PHENYLQUINOLINE]
inhibition at 6.25 µg/mL (Candida albicans [1]): 0%
inhibition at 25 µg/mL (Cryptococcus neoformans [2]): 10%
inhibition at 12.5 µg/mL (Cryptococcus neoformans [3]): 13%
inhibition at 50 µg/mL (Candida albicans [4]): 0%
inhibition at 100 µg/mL (Cryptococcus neoformans [5]): 99%
inhibition at 25 µg/mL (Cryptococcus neoformans [6]): 13%
inhibition at 12.5 µg/mL (Cryptococcus neoformans [7]): 0%
inhibition at 12.5 µg/mL (Cryptococcus neoformans [8]): 0%
inhibition at 25 µg/mL (Cryptococcus neoformans [9]): 14%
inhibition at 50 µg/mL (Cryptococcus neoformans [10]): 46%
inhibition at 12.5 µg/mL (Cryptococcus neoformans [11]): 4%
inhibition at 100 µg/mL (Cryptococcus neoformans [13]): 67%
inhibition at 12.5 µg/mL (Cryptococcus neoformans [14]): 0%
inhibition at 100 µg/mL (Cryptococcus neoformans [15]): 45%
inhibition at 25 µg/mL (Cryptococcus neoformans [16]): 0%
inhibition at 50 µg/mL (Cryptococcus neoformans [17]): 77%
inhibition at 100 µg/mL (Cryptococcus neoformans [18]): 100%
inhibition at 100 µg/mL (Cryptococcus neoformans [19]): 84%
inhibition at 25 µg/mL (Cryptococcus neoformans [20]): 17%
inhibition at 6.25 µg/mL (Cryptococcus neoformans [21]): 0%
inhibition at 100 µg/mL (Cryptococcus neoformans [23]): 74%
inhibition at 50 µg/mL (Cryptococcus neoformans [24]): 100%
inhibition at 100 µg/mL (Cryptococcus neoformans [25]): 50%
inhibition at 50 µg/mL (Cryptococcus neoformans [26]): 34%
inhibition at 12.5 µg/mL (Cryptococcus neoformans [27]): 21%
inhibition at 6.25 µg/mL (Cryptococcus neoformans [29]): 0%
inhibition at 6.25 µg/mL (Cryptococcus neoformans [30]): 0%
inhibition at 100 µg/mL (Cryptococcus neoformans [31]): 47%
inhibition at 6.25 µg/mL (Cryptococcus neoformans [32]): 0%
inhibition at 12.5 µg/mL (Candida albicans [33]): 0%
inhibition at 50 µg/mL (Cryptococcus neoformans [34]): 29%
inhibition at 50 µg/mL (Cryptococcus neoformans [35]): 87%
inhibition at 6.25 µg/mL (Cryptococcus neoformans [36]): 0%
inhibition at 25 µg/mL (Cryptococcus neoformans [37]): 35%
inhibition at 100 µg/mL (Candida albicans [38]): 0%

MIC [12]: 50 µg/mL (≈ 242 µM)
MIC (Trichophyton rubrum): 50 µg/mL (≈ 242 µM)
MIC (Aspergillus flavus): 50 µg/mL (≈ 242 µM)
MIC (Cryptococcus neoformans [22]): 50 µg/mL (≈ 242 µM)
MIC (Candida albicans [28]): 100 µg/mL (≈ 485 µM)
MIC (Nannizzia gypsea): 50 µg/mL (≈ 242 µM)
MIC (Aspergillus fumigatus): 50 µg/mL (≈ 242 µM)
MIC (Saccharomyces cerevisiae): 50 µg/mL (≈ 242 µM)
SMILES: c1ccc2nc(-c3ccncc3)ccc2c1
inhibition at 6.25 µg/mL (Candida albicans [1]): 19%
inhibition at 25 µg/mL (Cryptococcus neoformans [2]): 78%
inhibition at 12.5 µg/mL (Cryptococcus neoformans [3]): 0%
inhibition at 50 µg/mL (Candida albicans [4]): 73%
inhibition at 100 µg/mL (Cryptococcus neoformans [5]): 74%
inhibition at 25 µg/mL (Cryptococcus neoformans [6]): 12%
inhibition at 12.5 µg/mL (Cryptococcus neoformans [7]): 41%
inhibition at 12.5 µg/mL (Cryptococcus neoformans [8]): 0%
inhibition at 25 µg/mL (Cryptococcus neoformans [9]): 52%
inhibition at 50 µg/mL (Cryptococcus neoformans [10]): 69%
inhibition at 12.5 µg/mL (Cryptococcus neoformans [11]): 0%
inhibition at 100 µg/mL (Cryptococcus neoformans [13]): 100%
inhibition at 12.5 µg/mL (Cryptococcus neoformans [14]): 20%
inhibition at 100 µg/mL (Cryptococcus neoformans [15]): 97%
inhibition at 25 µg/mL (Cryptococcus neoformans [16]): 45%
inhibition at 50 µg/mL (Cryptococcus neoformans [17]): 87%
inhibition at 100 µg/mL (Cryptococcus neoformans [18]): 100%
inhibition at 100 µg/mL (Cryptococcus neoformans [19]): 92%
inhibition at 25 µg/mL (Cryptococcus neoformans [20]): 57%
inhibition at 6.25 µg/mL (Cryptococcus neoformans [21]): 0%
inhibition at 100 µg/mL (Cryptococcus neoformans [23]): 100%
inhibition at 50 µg/mL (Cryptococcus neoformans [24]): 100%
inhibition at 100 µg/mL (Cryptococcus neoformans [25]): 45%
inhibition at 50 µg/mL (Cryptococcus neoformans [26]): 80%
inhibition at 12.5 µg/mL (Cryptococcus neoformans [27]): 24%
inhibition at 6.25 µg/mL (Cryptococcus neoformans [29]): 83%
inhibition at 6.25 µg/mL (Cryptococcus neoformans [30]): 0%
inhibition at 100 µg/mL (Cryptococcus neoformans [31]): 92%
inhibition at 6.25 µg/mL (Cryptococcus neoformans [32]): 12%
inhibition at 12.5 µg/mL (Candida albicans [33]): 41%
inhibition at 50 µg/mL (Cryptococcus neoformans [34]): 34%
inhibition at 50 µg/mL (Cryptococcus neoformans [35]): 23%
inhibition at 6.25 µg/mL (Cryptococcus neoformans [36]): 12%
inhibition at 25 µg/mL (Cryptococcus neoformans [37]): 8%
inhibition at 100 µg/mL (Candida albicans [38]): 100%
